MBD2 DNA inh: inhibitors of MBD2 binding to methylated DNA, primary screen, biochemical, TR-FRET, DNA-binding domain, human. Methyl-CpG-binding domain protein 2 (Homo sapiens), Q9UBB5. MBD2 binding to methylated oligonucleotide. inhibition, % at 4.4 µM. hit rate 0.31% among 370,000. AID 686964, 2013; in the data active = inhibition above about 13%
Target sequence (Q9UBB5 whole entry, looked up, the tested form may be a part): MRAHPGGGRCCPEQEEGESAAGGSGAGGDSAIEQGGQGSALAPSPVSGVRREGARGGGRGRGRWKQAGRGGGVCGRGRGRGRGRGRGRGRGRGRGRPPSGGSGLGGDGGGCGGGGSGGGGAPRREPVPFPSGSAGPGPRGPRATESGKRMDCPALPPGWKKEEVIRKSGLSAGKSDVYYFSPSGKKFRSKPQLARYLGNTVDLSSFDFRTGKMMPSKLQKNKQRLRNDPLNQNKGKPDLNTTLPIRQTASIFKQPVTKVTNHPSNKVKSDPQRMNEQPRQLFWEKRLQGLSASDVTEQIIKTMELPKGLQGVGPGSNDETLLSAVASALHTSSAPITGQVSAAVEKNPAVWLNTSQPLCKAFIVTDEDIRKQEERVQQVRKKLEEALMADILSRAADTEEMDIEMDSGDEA
UHRF1 MBD2 ctr: UHRF1 methylated DNA binding inhibitors, primary screen, counter-screen for MBD2 inhibitor project, biochemical, TR-FRET, human UHRF1, single concentration; E3 ubiquitin-protein ligase UHRF1 (Homo sapiens), Q96T88; UHRF1 binding to methylated oligo; inhibition, % at 4.4 µM; hit rate 0.75% among 370,000; AID 687016, 2013; in the data active = inhibition above about 21%;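 also: UHRF1 SRA domain binding a hemimethylated CpG hairpin DNA probe; 0% = median of test compound wells and 100% = reference inhibitor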
TDP2 absorb: human TDP2 enzyme inhibitors, primary screen, biochemical, epi absorbance, recombinant enzyme; Tyrosyl-DNA phosphodiesterase 2 (Homo sapiens), O95551; T5PNP hydrolysis, p-nitrophenol absorbance 415 nm; inhibition, % at 12.8 µM; hit rate 0.34% among 370,000;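 active = inhibition above the mean of all tested compounds plus 3 SD, set per campaign, cut at about 25% in these data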;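 also: 0% = DMSO with enzyme and 100% = buffer with substrate but no TDP2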
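System – recombinant human TDP2 · Quantity – TDP2 enzyme at 120 nM final · Doses – single concentration, 12.8 µM nominal, with 1% DMSO · Incubation – 2 h at 37 °C · Measured by – epi absorbance of p-nitrophenol freed from T5PNP by hydrolysis · Read-out – % inhibition relative to enzyme-containing and enzyme-free wells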
LEDGF integ inh: blockers of LEDGF/p75-dependent integrase strand transfer – biochemical, TR-FRET, high throughput, primary screen | TR-FRET IN-LEDGF/p75 DNA integration, Eu/Cy5 | HIV-1 integrase (with human LEDGF/p75) | inhibition, % at 3.7 µM | hit rate 0.64% among 370,000;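 active = inhibition above the screen-wide mean plus 3 SD, cut at about 13% in these data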;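 also: signal is the Cy5 over europium emission ratio at 671 and 618 nm; 0% = plate median of compound wells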
TDP2 inh conf: human TDP2 enzyme inhibitors, retest, confirmation, biochemical, epi absorbance, recombinant enzyme. shares compounds with TDP2 absorb. hit rate 22% among 1,100. AID 743263, 2014. absorbance read-out. inhibition, % at 12.8 µM; in the data active = inhibition above about 25%;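 also: 0% = vehicle with enzyme and 100% = no enzyme buffer only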
* hit, by the source's call; . = no result shown. This is a sample that favours compounds with a hit; in the whole collection about 1.6% have one here.

SMILES	MBD2 DNA inh	UHRF1 MBD2 ctr	TDP2 absorb	LEDGF integ inh	TDP2 inh conf
CN(C)c1cccc(C(=O)OCC(=O)NC2CCCC2)c1	-7	-1	26*	0	6
O=C(/C=C/c1ccc([N+](=O)[O-])cc1)c1ccco1	-9	-1	-9	-3	.
COC(=O)[C@]12C[C@H](CC(=O)NCC3CCCCC3)C(=O)N(CCc3ccc(OC)c(OC)c3)C1=C[C@H](COCc1ccccc1)O[C@@H]2C	4	0	-7	5	.
O=C(O)/C=C/C(=O)Nc1ccc(O)cc1	-3	-5	34*	14*	31*
CCCc1nc2ccc(Cl)cn2c1Cc1ccccc1OC	5	18	-19	4	.
C=CCN1C=C2C(=O)C(C)(OC(=O)c3cccs3)C(=O)C=C2C=C1CCCC(=O)OC (stereo not drawn)	-9	-2	26*	-2	4
CCC1CCCCN1C(=O)CNCC1CCCO1 (stereo not drawn)	-3	-1	33*	-1	7
C#CCOCCOCCOCCNc1nc(N2CCOCC2)nc(N2CCN(C(=O)[C@H](CCC(=O)O)n3cc(C(N)CO)nn3)CC2)n1 (stereo partly drawn)	3	9	-1	1	.
Cc1c(C(=O)NNS(=O)(=O)c2ccccc2)sc(=S)n1C	3	1	8	0	.
CN(C)CCOC(=O)c1ccc2[nH]c3c(c2c1)CSCC3	-1	-1	25*	3	-3
COC(=O)C1CN(Cc2ccc(F)cc2)CCS(=O)(=O)N1Cc1ccc(C(F)(F)F)cc1 (stereo not drawn)	-4	2	-7	3	.
CC1=NN(Cc2cc(C(C)(C)C)c(O)c(C(C)(C)C)c2)C(=O)C1	1	-4	25*	-1	0
O=c1oc2ccccc2c(NCc2ccccc2)c1[N+](=O)[O-]	0	6	0	-3	.
Fc1ccc(NC(=S)Nc2cccc3cnccc23)cc1	0	0	30*	0	-1
Cc1ccccc1NS(=O)(=O)c1ccc(C(=O)N2CCN(c3ccccn3)CC2)cc1	-1	1	1	4	.
Cc1[nH][nH]c(=O)c1C(c1ccc(-c2ccccc2C(=O)O)o1)c1c(C)[nH][nH]c1=O	0	13	45*	6	39*
COC(=O)[C@]12C[C@H](CC(=O)NCCc3ccccc3OC)C(=O)N(CCc3ccc(OC)c(OC)c3)C1=C[C@H](C(C)C)O[C@@H]2C1CC1	-4	-2	3	0	.
COC(=O)C1=C(C)N(C)C(=NCc2cccc(C(F)(F)F)c2)NC1c1ccc(F)cc1 (stereo not drawn)	-5	-1	1	-1	.
COc1ccc(N(C(=O)Cn2nnc(-c3ccccc3F)n2)C(C(=O)NCC2CCCO2)c2ccc(Cl)cc2)cc1 (stereo not drawn)	-2	-2	26*	1	2
COc1ccc(NC(=S)N2CCC(NC(=O)c3cccc(C)c3)CC2)cc1	3	-5	29*	-3	3
CC(C)C[C@@H]1COc2cc(N3CCSCC3)ccc2S(=O)(=O)N1C	3	0	4	0	.
CC1=C(C)CC(C(=O)NCc2ccccc2F)C(C(=O)O)C1 (stereo not drawn)	0	0	25*	2	11
Clc1cccc(Cc2c(-c3cccc(Br)c3)nc3ccc(Cl)cn23)c1	-3	2	-6	3	.
O=C1C2(CCCC13COC(c1ccc(O)cc1)OC3)COC(c1ccc(O)cc1)OC2 (stereo not drawn)	6	12	25*	0	3
O=C(c1cc(C2CC2)on1)N(C1CCCCC1)C1CCCCC1	8	0	-10	0	.
SMILES	MBD2 DNA inh	UHRF1 MBD2 ctr	TDP2 absorb	LEDGF integ inh	TDP2 inh conf
NC(=O)CN1CCN(c2ccccc2F)CC1	-2	0	14	1	.
Cc1ccc(CN2CCN(c3ccccc3)CC2)o1	-6	-1	26*	0	-2
CC(=O)Oc1c(/C=C(\C#N)C(N)=O)[nH]c2ccccc12	-7	-15	32*	8	-1
O=C(NCCOc1ccccc1Cl)C(=O)c1c[nH]c2ccccc12	1	1	5	1	.
C[C@H]1CN([C@@H](C)CO)S(=O)(=O)c2ccc(C#CC3CC3)cc2O[C@@H]1CN(C)S(C)(=O)=O	-4	2	4	-3	.
Cc1ccc(S(=O)(=O)N=Nc2c(O)[nH]c3ccccc23)cc1C	-3	-4	8	3	.
Cc1ccccc1C(=O)Nc1cccc(NC(=O)c2cccnc2)c1	-4	-2	25*	-3	0
O=C(Cc1cccs1)N/N=C/C=C\c1ccco1	10	0	3	7	.
COc1cc(C(=O)N2CCN(C3CCCCC3)CC2)cc(OC)c1OC	-2	-3	25*	-2	6
CCOc1ccccc1NC(=O)C(NCCN(C)C)c1ccccc1 (stereo not drawn)	-1	0	27*	1	13
CC(=O)c1ccc(NC2=C(N3CCOCC3)C(=O)c3ccccc3C2=O)cc1	-10	0	54*	5	38*
N=c1c(C(=O)NCc2ccccc2)cc2c(=O)n3ccccc3nc2n1Cc1ccco1	-7	-9	-2	3	.
O=C(NC(=O)c1ccccc1O)c1ccc2c(c1)CCO2	4	-2	25*	-1	2
Clc1ccc(-c2nnc(SCc3cccc4ccccc34)n2-c2ccc(Cl)cc2)cc1	0	0	5	-3	.
Cc1ccc2cc(CN(Cc3ccc4c(c3)OCO4)Cc3nnnn3Cc3ccco3)c(=O)[nH]c2c1	3	0	-4	4	.
c1ccc(-c2ccc(OCCOCCn3cncn3)cc2)cc1	1	1	7	2	.
CC1Sc2ccccc2N(Cc2ccccc2)C1=O (stereo not drawn)	0	-1	6	-1	.
Cc1nn(-c2ccccc2)c2c1C(c1ccc([N+](=O)[O-])cc1)C(C#N)=C(N)O2 (stereo not drawn)	-3	2	62*	4	0
COC(=O)/C=C1/SC(=NC(=O)c2ccc(Cl)cc2)NC1=O	2	7	25*	0	2
C[C@H]1[C@@H](NC(=O)c2cccc(C(F)(F)F)c2)CC[C@@]23CCCN2C(=O)CCC[C@@H]13	2	-2	4	3	.
CC(C)N=c1scc(-c2ccco2)n1/N=C/c1ccc(O)c(O)c1	-2	1	-9	-4	.
CC(C)Cn1cnc2c(c1=N)C(c1ccccc1)C1=C(CC(C)(C)CC1=O)O2 (stereo not drawn)	-3	0	-5	-1	.
CN1C(C(=O)NCc2cccc(C(F)(F)F)c2)CC2Cn3c(nc4cc5ccccc5cc43)C21 (stereo not drawn)	-3	-1	-2	-1	.
COc1cc(C2C(C#N)=C(N)Oc3n[nH]c(-c4cccnc4)c32)ccc1OCC(N)=O (stereo not drawn)	-12	-7	52*	9	-3
Nc1ccc(OC(=O)Nc2ccc(O)cc2)cc1	-2	7	30*	4	12
Cc1ccc(C)c(S(=O)(=O)NCc2ccc(C(=O)N3CCOCC3)cc2)c1	-3	1	25*	5	-5
Cc1nn(C(C)C(=O)NCc2ccco2)c(=O)c2nn(-c3ccccc3)c(C)c12 (stereo not drawn)	1	2	28*	-4	5
Cc1cccc(CN2CCSCC2)c1	1	0	27*	5	-2
CCOC(=O)c1ccc2[nH]c3c(c2c1)CCCC3	0	-2	-4	-1	.

High-throughput results deposited in PubChem BioAssay by The Scripps Research Institute Molecular Screening Center.
